In the library only some 1% were active in any assay of this set; here they are far more common.
IMP-1 inh-1: blocks Pseudomonas aeruginosa IMP-1 metallo-beta-lactamase | purified IMP-1, nitrocefin hydrolysis, epi-absorbance fluorescence | inhibition, % at 5.6 µM | 0.45% of 290,000 active;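 active means inhibition above the mean plus 3 SD of all compounds in the same screening run, cut at about 4.5% in these data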
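System: purified recombinant IMP-1 beta-lactamase. Medium: Zinc- and detergent-supplemented HEPES buffer, pH 7.1. Compound: one 5.6 µM dose […]. Schedule: 15 min preincubation plus 25 min reaction at 25 °C. Technique: Epi-absorbance fluorescence, 480 nm excitation, 530 nm emission.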
PglD inh: inhibitors of Campylobacter jejuni PglD acetyltransferase. 0.098% of 360,000 active. AID 602405. inhibition, % at 12.5 µM. purified PglD enzyme, DTNB colorimetric CoA detection; in the data active means inhibition above about 16%, passing the limit was not always enough
PvdQ inh: P. aeruginosa PvdQ acylase inhibition; purified PvdQ acylase, fluorescence plate reader; AID 488965; 0.063% of 340,000 active; inhibition, % at 10 µM; in the data active means inhibition above about 30%, passing the limit was not always enough
VIM-2 inh: inhibitors of Pseudomonas aeruginosa VIM-2 metallo-beta-lactamase; 0.89% of 290,000 active; inhibition, % at 5.6 µM; purified VIM-2, nitrocefin hydrolysis, epi-absorbance fluorescence;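 active means inhibition above the mean of all tested compounds plus 3 SD, cutoff set per screening run, cut at about 7.5% in these data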;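 further: red hydrolysis product quenches plate fluorescence so inhibitors raise well fluorescence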
ERp5 inh: blocks human ERp5 reductase activity on insulin | Q15084 | ERp5 insulin aggregation, absorbance 650 nm, 90 min | AID 651711 | inhibition, % at 9.99 µM | 0.05% of 350,000 active;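 active means mean replicate inhibition above about 25%, with every replicate also reaching it, limit read from the data, passing the limit was not always enough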
PDI inh: inhibitors of human protein disulfide isomerase | P07237 | PDI insulin aggregation turbidity, A650, 90 min | inhibition, % at 10 µM | 0.052% of 350,000 active | AID 588391;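 active means mean inhibition across replicates of 30% or more, whatever share of single replicates reach that level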
Target sequence (P07237 whole entry, looked up): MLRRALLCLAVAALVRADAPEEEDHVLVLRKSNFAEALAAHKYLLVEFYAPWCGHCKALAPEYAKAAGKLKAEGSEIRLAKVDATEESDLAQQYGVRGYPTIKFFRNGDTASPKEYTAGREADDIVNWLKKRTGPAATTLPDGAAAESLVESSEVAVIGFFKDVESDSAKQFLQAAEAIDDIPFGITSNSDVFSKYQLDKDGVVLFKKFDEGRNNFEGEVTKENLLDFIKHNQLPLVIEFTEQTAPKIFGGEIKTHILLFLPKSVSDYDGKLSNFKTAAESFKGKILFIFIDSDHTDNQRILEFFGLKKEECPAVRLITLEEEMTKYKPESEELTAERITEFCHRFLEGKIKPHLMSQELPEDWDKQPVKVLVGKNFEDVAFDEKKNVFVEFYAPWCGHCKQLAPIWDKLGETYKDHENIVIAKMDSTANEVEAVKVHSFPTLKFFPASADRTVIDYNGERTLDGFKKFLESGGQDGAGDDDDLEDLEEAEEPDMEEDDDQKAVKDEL
IMP-1 inh-2: blocks IMP-1 metallo-beta-lactamase in VIM-2 selectivity screen | shares compounds with VIM-2 inh | purified IMP-1, nitrocefin hydrolysis, epi-absorbance fluorescence | inhibition, % at 5.6 µM | 1,300 tested, under 10 active; call rule not given here
VIM-2 FRET ctr: inhibits VIM-2 in FRET assay to exclude epi-absorbance artifacts; shares compounds with VIM-2 inh; purified VIM-2, CCF2 FRET substrate hydrolysis; inhibition, % at 5.6 µM; 23% of 1,300 active; AID 1857;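 active means inhibition above the mean of all tested compounds plus 3 SD, cut at about 19% in these data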
TEM-1 counter: selectivity counter-screen for VIM-2 inhibitors: E. coli TEM-1 inhibitors; shares compounds with VIM-2 inh; Purified TEM-1, nitrocefin hydrolysis, epi-absorbance fluorescence; inhibition, % at 5.6 µM; 3% of 1,300 active; AID 1866;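 active means inhibition above that campaign's mean inhibition plus 3 SD, cut at about 0.46% in these data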
VIM-2 inh conf: confirmation of P. aeruginosa VIM-2 metallo-beta-lactamase inhibitors; AID 2187; purified VIM-2, nitrocefin hydrolysis, epi-absorbance; inhibition, % at 5.6 µM; 96% of 1,300 active; shares compounds with VIM-2 inh;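 active means inhibition of the VIM-2 beta-lactamase enzyme above about 11% from the earlier first-round screen, limit read from the data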
Numbers stand for hits.

How did COC(=O)c1c(NC(=O)C(=O)NCCCN2CCOCC2)sc2c1CC(C)(C)OC2 do in these assays?
IMP-1 inh-1: inactive; PglD inh: inactive; PvdQ inh: inactive; VIM-2 inh: 13; ERp5 inh: inactive; PDI inh: inactive; IMP-1 inh-2: inactive; VIM-2 FRET ctr: inactive; TEM-1 counter: inactive; VIM-2 inh conf: 20

Results for CN(C)CCCNc1ccc(-c2nn(C)c(=O)c3ccccc23)cc1[N+](=O)[O-] ?
IMP-1 inh-1: inactive; PglD inh: inactive; PvdQ inh: inactive; VIM-2 inh: 61; ERp5 inh: inactive; PDI inh: inactive; IMP-1 inh-2: inactive; VIM-2 FRET ctr: inactive; TEM-1 counter: inactive; VIM-2 inh conf: 71

Results for Cc1c(OCC(=O)NC2CCN(Cc3ccccc3)CC2)ccc2c3c(c(=O)oc12)CCC3 ?
IMP-1 inh-1: inactive; PglD inh: inactive; PvdQ inh: inactive; VIM-2 inh: 35.6; ERp5 inh: inactive; PDI inh: inactive; IMP-1 inh-2: inactive; VIM-2 FRET ctr: inactive; TEM-1 counter: inactive; VIM-2 inh conf: 45.3

What do the screens show for `C=C(C)CC1N(c2cccc(OC)c2)C(=O)C2C(C(=O)O)C3C=CC21O3` (stereo unspecified)?
IMP-1 inh-1: inactive; PglD inh: inactive; PvdQ inh: inactive; VIM-2 inh: inactive; ERp5 inh: inactive

What do the screens show for `C[C@H]1CN([C@@H](C)CO)C(=O)Cc2cc(NC(=O)CCN3CCOCC3)ccc2O[C@@H]1CN(C)C`?
PglD inh: inactive; ERp5 inh: inactive

Results for C[C@@H](NC(=O)[C@@H]1[C@@H](CO)[C@@H]2Cn3c(ccc(C4=CCCCC4)c3=O)[C@H]1N2)c1ccccc1 ?
PglD inh: inactive; ERp5 inh: inactive

How did O=[N+]([O-])c1c(Nc2ccc(O)cc2)cc(Cl)c2nonc12 do in these assays?
IMP-1 inh-1: inactive; PglD inh: inactive; PvdQ inh: inactive; VIM-2 inh: 22; ERp5 inh: inactive; PDI inh: inactive; IMP-1 inh-2: inactive; VIM-2 FRET ctr: inactive; TEM-1 counter: inactive; VIM-2 inh conf: 32

What do the screens show for `COc1ccc(-c2c[n+]3c4n2CCCCC4=C(c2ccc(Br)cc2)C3)cc1`?
IMP-1 inh-1: inactive; PglD inh: inactive; PvdQ inh: inactive; VIM-2 inh: 14; PDI inh: inactive; IMP-1 inh-2: inactive; VIM-2 FRET ctr: inactive; TEM-1 counter: 2.5; VIM-2 inh conf: 13

How did O=C(C[C@H]1CC[C@@H](NC(=O)c2cnccn2)[C@@H](CO)O1)NCc1ccccc1F do in these assays?
PglD inh: inactive; ERp5 inh: inactive

Results for COc1ccc(CN(C)C[C@@H]2OCCCC[C@@H](C)Oc3ccc(NC(=O)c4ccccc4)cc3C(=O)N([C@@H](C)CO)C[C@H]2C)cc1 ?
PglD inh: inactive; ERp5 inh: inactive

What do the screens show for `CCCN1C[C@@H](C)[C@H](OC)CN(C)C(=O)c2cc(NC(=O)C3CC3)ccc2OC[C@H]1C`?
PglD inh: inactive; ERp5 inh: inactive

What do the screens show for `Cc1oc2c(cc(NS(=O)(=O)c3cccs3)c3ccccc32)c1C(=O)OC(C)C`?
IMP-1 inh-1: inactive; PglD inh: inactive; PvdQ inh: inactive; VIM-2 inh: inactive; PDI inh: inactive

Results for CN1C(=O)c2cc(NC(=O)C3CCCC3)ccc2OC[C@@H]2O[C@H](CC(=O)NCc3ccccc3F)CC[C@H]21 ?
ERp5 inh: inactive

What do the screens show for `COc1ccc(C(=O)Nc2ccc(N3CCN(C)CC3)cc2)cc1`?
IMP-1 inh-1: inactive; PglD inh: inactive; PvdQ inh: inactive; VIM-2 inh: 15.5; ERp5 inh: inactive; PDI inh: inactive; IMP-1 inh-2: inactive; VIM-2 FRET ctr: inactive; TEM-1 counter: inactive; VIM-2 inh conf: 25.7

What do the screens show for `CCCN1[C@@H]2c3ccc(C4=CCCCC4)c(=O)n3C[C@H]1[C@H](CO)[C@H]2C(=O)N1CCc2ccccc2C1`?
PglD inh: inactive; ERp5 inh: inactive

How did Cc1nc(S/C(=C\c2ccc(-c3ccc(C(=O)O)c(Cl)c3)o2)C(=O)O)n[nH]1 do in these assays?
IMP-1 inh-1: inactive; PglD inh: inactive; PvdQ inh: inactive; VIM-2 inh: 16.2; ERp5 inh: inactive; PDI inh: inactive; IMP-1 inh-2: inactive; VIM-2 FRET ctr: 17.5; TEM-1 counter: inactive; VIM-2 inh conf: 16.8

Results for Cn1c(C(=O)NCC2CCCO2)cc2c(=O)n(C)c3ccccc3c21 (stereo unspecified) ?
IMP-1 inh-1: inactive; PglD inh: inactive; PvdQ inh: inactive; VIM-2 inh: 15; ERp5 inh: inactive; IMP-1 inh-2: inactive; VIM-2 FRET ctr: inactive; TEM-1 counter: inactive; VIM-2 inh conf: 20

How did Cc1c(CC(=O)O)c(=O)oc2c(C)c3occ(-c4ccc(F)cc4)c3cc12 do in these assays?
IMP-1 inh-1: inactive; PglD inh: inactive; PvdQ inh: inactive; VIM-2 inh: 15; ERp5 inh: inactive; PDI inh: inactive; IMP-1 inh-2: inactive; VIM-2 FRET ctr: inactive; TEM-1 counter: inactive; VIM-2 inh conf: 25

What do the screens show for `O=C(C[C@@H]1CC[C@@H]2[C@H](COC[C@H](O)CN2S(=O)(=O)c2ccc(F)cc2)O1)N1CCc2ccccc2C1`?
PglD inh: inactive; ERp5 inh: inactive

What do the screens show for `C[C@H]1CN([C@@H](C)CO)S(=O)(=O)c2ccc(C3=CCCCC3)cc2O[C@H]1CN(C)S(=O)(=O)c1ccc(F)cc1`?
PglD inh: inactive; ERp5 inh: inactive

Results for COCC(=O)Nc1ccc2c(c1)OC[C@H](C)N(Cc1cccnc1)C[C@H](C)[C@H](OC)CN(C)C2=O ?
PglD inh: inactive; ERp5 inh: inactive

Results for CCCNC(=O)COc1ccc(-c2nn(C)c(=O)c3ccccc23)cc1 ?
IMP-1 inh-1: inactive; PglD inh: inactive; PvdQ inh: inactive; VIM-2 inh: 13; ERp5 inh: inactive; PDI inh: inactive; IMP-1 inh-2: inactive; VIM-2 FRET ctr: inactive; TEM-1 counter: inactive; VIM-2 inh conf: 20

How did COc1ccc(S(=O)(=O)Nc2ccc3c(c2)C(=O)N([C@H](C)CO)C[C@@H](C)[C@H](CN(C)C(=O)Nc2ccc4c(c2)OCO4)OCCCC[C@H](C)O3)cc1 do in these assays?
ERp5 inh: inactive

How did CC1CN(Cc2c(O)ccc3c2oc(=O)c2ccccc23)CC(C)O1 (stereo unspecified) do in these assays?
IMP-1 inh-1: inactive; PglD inh: inactive; PvdQ inh: inactive; VIM-2 inh: 13.5; ERp5 inh: inactive; PDI inh: inactive; IMP-1 inh-2: inactive; VIM-2 FRET ctr: inactive; TEM-1 counter: inactive; VIM-2 inh conf: 28.6

How did COc1ccc(-c2cnc3c(c2)C(=O)N([C@H](C)CO)C[C@H](C)[C@H](CN(C)Cc2ccc(F)cc2)O3)cc1 do in these assays?
PglD inh: inactive; ERp5 inh: inactive

Compound activity: PubChem, several laboratories
